{"data": "Measured values gathered from unrelated publications", "target": "Adenosine receptor A1 (ADORA1, Homo sapiens, UniProt P30542)", "Residues used in one study (P30542 1-326)": "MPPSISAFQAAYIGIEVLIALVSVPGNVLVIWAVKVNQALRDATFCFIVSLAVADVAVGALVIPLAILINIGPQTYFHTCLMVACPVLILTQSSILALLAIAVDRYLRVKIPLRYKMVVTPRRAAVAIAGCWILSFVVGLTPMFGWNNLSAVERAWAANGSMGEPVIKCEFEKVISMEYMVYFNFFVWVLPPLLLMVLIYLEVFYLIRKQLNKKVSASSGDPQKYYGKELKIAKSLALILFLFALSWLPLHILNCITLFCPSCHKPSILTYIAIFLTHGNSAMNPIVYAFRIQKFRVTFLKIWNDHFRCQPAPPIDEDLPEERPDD"}
{"Compound": "O[C@@H]1[C@H](O)CO[C@H]1n1cnc2c(NCc3cccc(F)c3)ncnc21", "read-out": "ligand displacement", "technique": "radioligand", "tested at": "10 µM", "notes": "cell membranes", "inhibition [%]": 16}
{"Compound": "Oc1cccc(Nc2nc(-c3ccc(F)cc3F)cs2)c1", "read-out": "cell-free assay", "tested at": "10 µM", "inhibition [%]": 46.5}
{"Compound": "CNC(=O)[C@@]12C[C@@H]1[C@@H](n1cnc3c(NC)nc(C#C[c-]4cccc4)nc31)[C@H](O)[C@@H]2O.[Fe+2].c1cc[cH-]c1", "read-out": "ligand displacement", "technique": "radioligand", "tested at": "10 µM", "notes": "cell membranes", "inhibition [%]": 25}
{"Compound": "C=CN1CCCn2c1nc1c2c(=O)n(C)c(=O)n1C", "read-out": "ligand displacement", "technique": "radioligand", "tested at": "10 µM", "notes": "cell membranes", "inhibition [%]": 21}
{"Compound": "CNc1nc(Cl)nc2c1ncn2[C@@H]1OC[C@@H](O)[C@H]1O", "read-out": "ligand displacement", "technique": "radioligand", "tested at": "10 µM", "notes": "cell membranes", "inhibition [%]": "< 10"}
{"Compound": "O=C(c1ccc(Cl)cc1)N(Cc1ccccc1)C1CCCCC1", "read-out": "cell-free assay", "tested at": "10 µM", "inhibition [%]": 1.7}
{"Compound": "O=C1N=C(N2CCCCN2)S/C1=C\\c1ccc(F)cc1O", "read-out": "ligand displacement", "technique": "radioligand", "tested at": "10 µM", "inhibition [%]": "< 10"}
{"Compound": "Ic1cccc2cnccc12", "read-out": "ligand displacement", "technique": "radioligand", "tested at": "10 µM", "inhibition [%]": -5}
{"Compound": "CNc1ncnc2c1ncn2[C@@H]1OC[C@@H](O)[C@H]1O", "read-out": "ligand displacement", "technique": "radioligand", "tested at": "10 µM", "notes": "cell membranes", "inhibition [%]": "< 10"}
{"Compound": "Cn1c(=O)[nH]c2nc[nH]c2c1=O", "read-out": "ligand displacement", "technique": "radioligand", "tested at": "30 µM", "notes": "cell membranes", "inhibition [%]": 78}
{"Compound": "O=C(Nc1ccc(S(=O)(=O)N2CCC(Cl)CC2)cc1)c1ccc([N+](=O)[O-])o1", "read-out": "ligand displacement", "technique": "radioligand", "tested at": "10 µM", "inhibition [%]": 12}
